From publication PMC2757127 (Platelets, 2008)
Read-outs that look alike come from different tables or passages of the source.

How the values were obtained:
Assay type in all cases: cell-based
LPA3 = biological target: T1, LPA3 (Homo sapiens, UniProt Q9UBY5); test: LPA-elicited Ca2+ transients in RH7777 cells stably expressing LPA3; conditions: for Effect on LPA3: heterologously expressed LPA3
T1 sequence (Q9UBY5 1-353): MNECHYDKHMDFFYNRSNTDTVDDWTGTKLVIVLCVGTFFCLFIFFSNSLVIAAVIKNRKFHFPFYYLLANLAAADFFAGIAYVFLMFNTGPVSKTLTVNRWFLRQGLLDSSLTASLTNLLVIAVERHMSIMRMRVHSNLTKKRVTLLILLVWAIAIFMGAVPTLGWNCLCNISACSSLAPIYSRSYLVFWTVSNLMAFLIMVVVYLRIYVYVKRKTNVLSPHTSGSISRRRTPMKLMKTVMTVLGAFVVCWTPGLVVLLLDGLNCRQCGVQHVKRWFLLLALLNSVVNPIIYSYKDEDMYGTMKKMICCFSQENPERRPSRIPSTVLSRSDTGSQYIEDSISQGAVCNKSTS

LPA2 = LPA2 (Homo sapiens, UniProt Q9HBW0); test: LPA-elicited Ca2+ transients in RH7777 cells stably expressing LPA2; conditions: for Effect on LPA2: heterologously expressed LPA2
LPA1 = LPA1 (Homo sapiens, UniProt Q92633); test: LPA-elicited Ca2+ transients in RH7777 cells stably expressing LPA1; conditions: for Effect on LPA1: heterologously expressed LPA1
In short: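 RH7777 cells stably expressing receptor, seeded on poly-L-lysine-coated wells at 5 × 10^4 cells/well overnight. Serum-starved 6 h in modified Krebs buffer (pH 7.4), loaded with Fura-2 AM for 35 min with 2% pluronic acid. Ca2+ recorded as the ratio of 520 nm emission at 340/380 nm excitation. Albumin arm: 15 µM BSA for 5 min before LPA. Quadruplicate.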

LPA4 = LPA4 (Homo sapiens, UniProt Q99677); test: LPA-elicited Ca2+ transients in CHO cells stably expressing LPA4; conditions: for Effect on LPA4: Table II, heterologously expressed LPA4
LPA5 = LPA5 (Homo sapiens, UniProt Q9H1C0); test: LPA-elicited Ca2+ transients in RH7777 cells transiently transfected with LPA5; conditions: for Effect on LPA5: heterologously expressed LPA5; for Emax: relative to LPA 18:1
human platelets = test: Measurement of platelet cAMP; conditions: LPA 0.02–40 µM, 30 s–15 min; iloprost 50 nM, 1 minute
In short: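 Human platelets from PRP pretreated with acetylsalicylic acid 1 mM and apyrase 0.3 U/mL (15 min, 37°C), washed, resuspended at 400,000/µL in HEPES buffer with glucose and apyrase (pH 7.4). Stirred suspensions were warmed 2 min at 37°C, then exposed to agonist for the set time. cAMP was measured by enzyme immunoassay. Mean ± SD, n=3 donors; Student's test, P 0.05.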

washed human platelets = test: Platelet shape change; conditions: read-out: Platelets EC50, Table IV, n=4, mean ± SD
In short: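 Washed human platelets were prepared from aspirin (1 mM)/apyrase-treated PRP and resuspended at 400,000/µL in HEPES buffer (pH 7.4) with glucose and 0.6 U/mL apyrase. Stirred at 1100 rpm and 37°C for 2 min, then given increasing agonist concentrations in methanol or FAF-BSA buffer (lipid:BSA 4:1). Shape change read as the fall in light transmission in an aggregometer. Four donors.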

[1] = read-out: LPA5 transiently transfected RH7777 cells EC50, Table IV, mean ± SD
[2] = 15µM FAF-BSA, 5 min pre-incubation

Sequence of LPA4 (Q99677 whole entry): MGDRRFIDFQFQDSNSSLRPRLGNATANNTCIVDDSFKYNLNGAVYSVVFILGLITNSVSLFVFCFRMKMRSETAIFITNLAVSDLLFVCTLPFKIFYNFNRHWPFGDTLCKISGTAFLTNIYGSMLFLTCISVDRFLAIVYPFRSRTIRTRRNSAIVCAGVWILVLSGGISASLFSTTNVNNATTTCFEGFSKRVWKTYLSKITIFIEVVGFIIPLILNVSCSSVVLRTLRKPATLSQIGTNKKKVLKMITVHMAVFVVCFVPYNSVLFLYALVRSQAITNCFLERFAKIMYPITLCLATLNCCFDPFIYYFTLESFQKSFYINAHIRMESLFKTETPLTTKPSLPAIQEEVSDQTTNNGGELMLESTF
Sequence of LPA2 (Q9HBW0 whole entry): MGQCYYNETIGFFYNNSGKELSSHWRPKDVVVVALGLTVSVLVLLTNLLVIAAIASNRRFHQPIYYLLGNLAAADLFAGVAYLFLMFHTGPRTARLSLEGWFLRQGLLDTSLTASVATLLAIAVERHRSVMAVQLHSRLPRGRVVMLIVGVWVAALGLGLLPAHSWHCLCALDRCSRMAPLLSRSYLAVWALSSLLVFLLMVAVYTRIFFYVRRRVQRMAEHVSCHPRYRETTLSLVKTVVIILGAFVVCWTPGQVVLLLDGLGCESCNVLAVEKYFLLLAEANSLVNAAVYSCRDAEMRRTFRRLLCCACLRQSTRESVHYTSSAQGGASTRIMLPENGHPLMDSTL
Sequence of LPA1 (Q92633 whole entry): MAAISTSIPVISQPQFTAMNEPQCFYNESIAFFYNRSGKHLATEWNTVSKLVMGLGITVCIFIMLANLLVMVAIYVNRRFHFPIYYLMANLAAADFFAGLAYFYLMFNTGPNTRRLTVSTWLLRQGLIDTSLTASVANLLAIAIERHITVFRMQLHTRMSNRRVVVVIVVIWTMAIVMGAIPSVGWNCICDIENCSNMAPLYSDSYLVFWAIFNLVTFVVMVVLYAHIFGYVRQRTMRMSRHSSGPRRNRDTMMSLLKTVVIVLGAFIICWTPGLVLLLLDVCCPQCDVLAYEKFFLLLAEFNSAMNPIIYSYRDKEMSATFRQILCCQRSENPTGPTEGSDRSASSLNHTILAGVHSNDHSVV
Sequence of LPA5 (Q9H1C0 whole entry): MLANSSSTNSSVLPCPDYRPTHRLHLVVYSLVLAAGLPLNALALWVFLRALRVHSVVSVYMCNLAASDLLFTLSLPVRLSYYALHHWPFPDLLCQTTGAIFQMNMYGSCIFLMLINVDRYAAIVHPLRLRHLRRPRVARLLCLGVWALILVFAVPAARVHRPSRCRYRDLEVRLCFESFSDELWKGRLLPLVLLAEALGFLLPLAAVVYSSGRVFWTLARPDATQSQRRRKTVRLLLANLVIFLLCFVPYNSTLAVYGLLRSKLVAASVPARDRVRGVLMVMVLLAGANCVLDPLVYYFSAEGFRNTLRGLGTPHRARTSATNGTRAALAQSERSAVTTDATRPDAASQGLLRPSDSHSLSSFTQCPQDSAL

CCCCCCCCCCCCCCCC(=O)N[C@@H](COP(=O)(O)O)C(=O)O [NPSPA, N-palmitoyl-serine phosphoric acid]
Effect on LPA3 (LPA3; Table II): Partial agonist
EC50 (LPA3; Table II, LPA3): 730 nM
Emax (LPA3; Table II, LPA3, relative to LPA 18:1): 81%
Effect on LPA2 (LPA2; Table II): Partial agonist
EC50 (LPA2; Table II, LPA2): 11.9 µM
Emax (LPA2; Table II, LPA2, relative to LPA 18:1): 46%
Effect on LPA1 (LPA1; Table II): Partial agonist
EC50 (LPA1; Table II, LPA1): 740 nM
Emax (LPA1; Table II, LPA1, relative to LPA 18:1): 63%
Effect on LPA4 (LPA4): No effect
Effect on LPA5 (LPA5; Table II): Partial agonist
EC50 (LPA5; Table II, LPA5): 420 nM
Emax (LPA5; Table II, LPA5): 23%

CCCCCCCCCCCCCCCC(=O)N[C@@H](Cc1ccc(OP(=O)(O)O)cc1)C(=O)O [NPTPA, N-palmitoyl-tyrosine phosphoric acid]
Effect on LPA3 (LPA3; Table II): No effect
Effect on LPA2 (LPA2; Table II): No effect
Effect on LPA1 (LPA1; Table II): Antagonist
Ki (LPA1; Table II, LPA1, inhibitory binding constant): 530 nM
Ki (LPA1; read-out: Ki at LPA1, text b35): 533 nM
Effect on LPA4 (LPA4): No effect
Effect on LPA5 (LPA5; Table II): Partial agonist
Emax (LPA5; Table II, LPA5): 72.0%

CCCCCCCCCCCCCCCC(=O)OC[C@@H](O)COP(=O)(O)O [acyl-LPA 16:0]
Change in platelet cAMP levels (human platelets): did not affect

CCCCCCCCCCCCCCCCOC[C@@H](O)COP(=O)(O)O [alkyl-LPA 16:0]
Change in platelet cAMP levels (human platelets): did not affect
EC50 (washed human platelets): 4.6 ± 0.98 nM
EC50 (LPA5; [1]): 4.1 ± 2.1 nM

CCCCCCCCCCCCCCCCCCOC[C@@H](O)COP(=O)(O)O [alkyl-LPA 18:0]
EC50 (washed human platelets): 20.2 ± 17.5 nM
EC50 (LPA5; [1]): 69.9 ± 21.4 nM

CC#CCC(C)[C@H](O)/C=C/[C@@H]1[C@H]2C/C(=C/CCCC(=O)O)C[C@H]2C[C@H]1O (stereo partly drawn) [iloprost]
Change in platelet cAMP levels (human platelets): robust increase

fatty acid free bovine serum albumin [FAF-BSA]
Effect on activation of LPA3 by LPA (LPA3; [2]): did not inhibit
Effect on activation of LPA2 by LPA (LPA2; [2]): did not inhibit
Effect on activation of LPA1 by LPA (LPA1; [2]): did not inhibit
Inhibition of LPA4 activation (LPA4; [2]): 40%
Effect on activation of LPA5 by LPA (LPA5; [2]): did not inhibit
